CHT PAM: allosteric activators of human choline transporter CHT; AID 488977; actives 0.49% (n = 310,000); B-score at 10 µM; Q9GZV3; CHT-expressing cells, membrane potential dye, choline EC20; hits give high values; LV-AA mutant CHT in HEK293 cells;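 active = initial fluorescence not abnormally high and integrated response B-score, plate-corrected, over 3 SD above library mean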
Target sequence (Q9GZV3 whole entry, looked up): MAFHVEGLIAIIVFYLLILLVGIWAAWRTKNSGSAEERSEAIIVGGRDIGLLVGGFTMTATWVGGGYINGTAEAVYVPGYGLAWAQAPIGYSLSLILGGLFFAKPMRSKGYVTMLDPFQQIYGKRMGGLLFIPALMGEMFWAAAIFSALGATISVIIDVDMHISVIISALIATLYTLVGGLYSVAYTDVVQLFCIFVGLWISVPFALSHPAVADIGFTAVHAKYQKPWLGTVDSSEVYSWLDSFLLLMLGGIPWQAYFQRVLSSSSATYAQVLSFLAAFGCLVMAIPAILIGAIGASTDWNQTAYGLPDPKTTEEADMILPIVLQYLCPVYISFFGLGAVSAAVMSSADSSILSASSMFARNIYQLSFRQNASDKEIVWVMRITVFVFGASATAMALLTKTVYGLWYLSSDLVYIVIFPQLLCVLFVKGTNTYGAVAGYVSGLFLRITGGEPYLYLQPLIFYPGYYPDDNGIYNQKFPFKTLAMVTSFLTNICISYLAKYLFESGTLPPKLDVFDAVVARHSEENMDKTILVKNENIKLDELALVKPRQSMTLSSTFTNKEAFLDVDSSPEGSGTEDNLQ
HSF1 inhib: HSF1 inhibition. NIH3T3-HGL HSE-luciferase, MG132-induced, luminescence 8 h; hits give low values. activity change, negative = inhibition, % at 7.5 µM (by protocol). actives 0.77% (n = 300,000);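 active = more than half of replicate wells show activity change below -50%, luminescence cut by over half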;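 also: luciferase reports HSF-1 transcriptional activity via heat shock element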
HSF1 activator: increases HSF-1 driven luciferase reporter signal; activation, % at 9 µM; AID 504408; NIH3T3-HGL HSF-1 luciferase reporter, MG132, 8 h; 100% = twice DMSO control signal; actives 1.7% (n = 300,000);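 active = mean replicate activation of at least 50% with a set share of replicates each reaching 50%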
CHT block: inhibitors of human choline transporter CHT; actives 0.86% (n = 310,000); B-score at 10 µM; CHT-expressing cells, membrane potential dye, choline response; hits give low values; Q9GZV3; AID 488975;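 active = B-score over 3 SD under the library average, and starting fluorescence ratio not unusually high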;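 also: choline stimulus applied at its EC90 after an EC20 pre-addition; B-score computed on integrated fluorescence ratio after choline addition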
Lipid droplet: hepatic lipid droplet formation modulation; actives 0.4% (n = 240,000); AML12 mouse hepatocytes, oleate lipid droplets, BODIPY imaging; inhibition, % at 6.5 µM;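 active = lipid droplet intensity inhibited by at least 50%, with more than 500 cells counted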
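Assay system: AML12 hepatocytes (mouse); Probe or stimulus: oleic acid at 100 µM to induce lipid droplet formation; Dosing: compound at 6.5 µM only; Schedule: compound with oleate, overnight; Detection: fluorescence imaging, 20x objective, two fields per well; Measure: % inhibition of lipid droplet signal.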
PHOSPHO1 inh: blocks human PHOSPHO1 phosphatase activity. inhibition, % at 13.3 µM. recombinant PHOSPHO1, absorbance phosphatase assay. Q8TCT1. actives 1.1% (n = 290,000); in the data active = inhibition above about 60%
CHT block conf: confirmation of human choline transporter CHT inhibitors; shares compounds with CHT block; CHT-expressing cells, choline membrane potential dye; LV-to-AA substituted CHT, HEK293 cells; CHT activity remaining % of control (hits give low values), % at 10 µM; actives 70% (n = 2,400); AID 493221;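 active = choline transporter activity left, mean of duplicates at 10 µM, below buffer-only control mean minus 3 SD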;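 also: depolarization triggered by choline at its EC90 following an EC20 pre-addition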
HEK293 CHT ctr: CHT inhibitor counter-screen hit in parental HEK293 cells; shares compounds with CHT block; membrane potential dye, choline response; active = decrease or increase beyond buffer ±3SD; actives 4% (n = 2,400); membrane potential ratio readout (active if shifted either direction beyond buffer ±3SD; no single direction) at 10 µM; AID 493222;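 also: parental cells lack the transporter so any hit is non-specific; ratio is peak minus trough fluorescence over baseline after EC90 choline challenge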
A number is an active result; n = inactive; x = no result shown. Rows were chosen to be rich in hits. Some 4.9% of all compounds tested hit in one or more screens of this group.

SMILES | CHT PAM | HSF1 inhib | HSF1 activator | CHT block | Lipid droplet | PHOSPHO1 inh | CHT block conf | HEK293 CHT ctr
O=[N+]([O-])c1cc(Cc2ccccc2)cc(C=Nc2ccc(N3CCOCC3)cc2)c1O | n | n | n | -5.9 | n | n | 66% | n
CCOC(=O)C1CCN(Cc2c(O)c3ccccc3oc2=O)CC1 | n | n | n | -5.9 | n | n | 65% | n
Fc1ccc(NC(=S)N/N=C/c2ccc(F)c(F)c2)cc1 | n | n | n | n | n | n | x | x
CN1CCN(C(c2cccc(C(F)(F)F)c2)c2nnnn2Cc2ccccc2)CC1 (configuration not stated) | n | n | n | n | x | n | x | x
C=C(C)CSc1nnc(CCCCCNC(=O)OC(C)(C)C)o1 | n | n | n | -6 | n | n | 68% | n
COc1ccc(CCn2c(-c3ccco3)nc3ccccc3c2=O)cc1OC | n | n | n | n | n | n | x | x
CC(C)=CCN1CCN(Cc2nc(-c3ccc(F)cc3)cs2)CC1CCO (configuration not stated) | n | n | n | -5.41 | n | n | n | n
O=C(Nc1ccc(S(=O)(=O)Nc2nccs2)cc1)C1CCCCC1 | n | n | n | n | x | n | x | x
Cc1ccc(C2C(=O)N(C3CCCC3)CC(=O)N2C2CCCCC2)cc1 (configuration not stated) | n | n | n | n | n | n | x | x
CSc1nnc(-c2sccc2OCc2ccc(C)cc2)n1C | n | n | n | -5.3 | x | n | 67% | -9.8
CC1CN(C(=O)CCC(=O)NC(C)c2ccccc2)c2cc(Cl)ccc2O1 (configuration not stated) | n | n | n | n | n | n | 24% | n
Cc1cc(S(=O)(=O)N2CCCC2)ccc1OCC(=O)NCc1ccccn1 | n | n | n | n | n | n | x | x
Cn1c(CN2CCCCC2)nc2cc(NC(=O)c3ccccc3Cl)ccc21 | n | n | n | -7.5 | x | n | 40% | n
CC(C)NS(=O)(=O)c1ccc(CCC(=O)N2CCc3ccccc3C2)cc1 | n | n | n | -5.11 | n | n | 46.1% | n
CCN(C(=O)c1cccc(Br)c1)C1CCS(=O)(=O)C1 (configuration not stated) | n | n | n | n | x | x | x | x
CC1CCN(S(=O)(=O)c2ccc3c(c2)N(CC(=O)NCCN2C(C)CCCC2C)C(=O)CS3)CC1 (configuration not stated) | n | n | n | -10.4 | n | n | 17.0% | n
COc1cc(C(=S)N2CCOCC2)ccc1OC(=O)c1ccc(Br)cc1 | n | n | n | n | n | n | x | x
COc1ccc(C(=O)NC(C)CCn2cccn2)cc1OC1CCN(C(C)C)CC1 (configuration not stated) | n | n | n | -9.8 | n | n | 13% | n
O=C(NNC(=S)NC1CCCCC1)c1ccccc1O | n | n | n | -5 | n | n | 53% | n
CC1=C(C(=O)OCC(Cl)(Cl)Cl)N2C(=O)C(NC(=O)Cc3ccccc3)C2SC1 (configuration not stated) | n | n | n | -12 | n | n | n | n
O=C1c2ccccc2C(Nc2ccc3c(c2)OCO3)N1Cc1ccc2c(c1)OCO2 (configuration not stated) | n | n | n | n | n | n | x | x
Cc1noc(C)c1CSc1nc2[nH]ncc2c(=O)n1-c1ccccc1 | n | n | n | -5.5 | n | n | n | n
O=C(Nc1ccccc1C(=O)NCCCn1ccnc1)c1ccccc1 | n | n | n | -10 | x | n | 13% | n
CCOC(=O)c1ccc(CC(=O)c2ccc(O)cc2O)o1 | n | n | n | -6.04 | n | n | 68.2% | n
C#CCOCCOCCOCCNc1nc(N2CCN(C(=O)CCCCCCCCCCNC(=O)Cn3cc(CCCCCN)nn3)CC2)nc(N2CCN(C(=O)CCCCCCCCCCNC(=O)[C@H]([C@@H](C)CC)n3cc(CCCCCN)nn3)CC2)n1 | n | x | x | n | x | x | x | x

Assay outcomes deposited in PubChem by several laboratories.
